The molecules below were run on HEPG2 (assay: Cytotoxicity assay). Details: Homo sapiens, HepG2, 48 h, read-out: IC50 (50% inhibitory concentration), HEPG2.
Assay type: cell-based, human
How it was run: (§1)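 HepG2 cells (DMEM) or MCF-7 cells (RPMI-1640), each with 10% FBS, at 37 °C and 5% CO2. Cells were trypsinised, counted by trypan blue and seeded at 2.5 × 10^3 cells/well overnight. Test compound at 100, 50, 25, 12.5, 6.25 and 0 μM in 1% FBS medium, quadruplicate, 48 h. Adherent cells stained with 0.02% crystal violet, washed with water, dye dissolved in 1% SDS, A595. IC50 by linear regression of concentration against inhibition rate.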
O=C(Cn1cnc2ccccc2c1=O)Nc1ccc(O)cc1[N+](=O)[O-] [4a, N-(4-Hydroxy-2-nitrophenyl)-2-(4-oxoquinazolin-3(4H)-yl)acetamide] showed an IC50 greater than 100 µM. For O=C(Cn1cnc2ccccc2c1=O)Nc1cc(Cl)ccc1O [4b, N-(5-Chloro-2-hydroxyphenyl)-2-(4-oxoquinazolin-3(4H)-yl)acetamide], the IC50 was greater than 100 µM. With COc1ccc(NC(=O)Cn2cnc3ccccc3c2=O)c([N+](=O)[O-])c1 [4c, N-(4-methoxy-2-nitrophenyl)-2-(4-oxoquinazolin-3(4H)-yl)acetamide] the IC50 was greater than 100 µM. Cc1ccc(NC(=O)Cn2cnc3ccccc3c2=O)c(O)c1 [4d, N-(2-Hydroxy-4-methylphenyl)-2-(4-oxoquinazolin-3(4H)-yl)acetamide] showed an IC50 greater than 100 µM. O=C(Cn1cnc2ccccc2c1=O)Nc1ccccc1O [4e, N-(2-Hydroxyphenyl)-2-(4-oxoquinazolin-3(4H)-yl)acetamide] gave an IC50 of 54.9 ± 15.2 µM. O=C(Cn1cnc2ccccc2c1=O)Nc1ncccc1O [4f, N-(3-Hydroxypyridin-2-yl)-2-(4-oxoquinazolin-3(4H)-yl)acetamide] was tested, and the IC50 was greater than 100 µM. For COc1ccc(NC(=O)Cn2cnc3ccccc3c2=O)c(N)c1 [4g, N-(2-Amino-4-methoxyphenyl)-2-(4-oxoquinazolin-3(4H)-yl)acetamide], the IC50 was greater than 100 µM. Work on O=C(Cn1cnc2ccccc2c1=O)NCc1cccnc1 [4h, 2-(4-Oxoquinazolin-3(4H)-yl)-N-(pyridin-3-ylmethyl)acetamide] yielded an IC50 of 51.4 ± 10.2 µM. O=C(Cn1cnc2ccccc2c1=O)Nc1nccs1 [4i, 2-(4-Oxoquinazolin-3(4H)-yl)-N-(thiazol-2-yl)acetamide] gave an IC50 of 47.7 ± 16.2 µM. With O=c1c2ccccc2nc(S)n1Cc1cccnc1 [compound 5, 2-Mercapto-3-(pyridin-3-ylmethyl)quinazolin-4(3H)-one] the IC50 was greater than 100 µM.

Same assay, conditions: read-out: IC50 (50% inhibitory concentration), HEPG2; human hepatocellular carcinoma, 48 hours, 1% FBS, mean ± SD
With “3-(((1-(2-Hydroxyethyl)-5-nitro-1H-benzo[d]imidazole-2-yl)methyl)thio)-2-(pyridin-3-ylmethyl)isoquinolin-1(2H)-one [9c]” the IC50 was greater than 100 µM. “3-(((1H-Benzo[d]imidazole-2-yl)methyl)thio)-2-(pyridin-3-ylmethyl)isoquinolin-1(2H)-one [9a]” showed an IC50 greater than 100 µM.

These molecules were tested on MCF-7 (assay: Cytotoxicity assay). Details: Homo sapiens, MCF7, 48 h, read-out: IC50 (50% inhibitory concentration), MCF-7.
Assay type: cell-based, human
How it was run: as §1
In the case of O=C(Cn1cnc2ccccc2c1=O)Nc1ccc(O)cc1[N+](=O)[O-] [4a, N-(4-Hydroxy-2-nitrophenyl)-2-(4-oxoquinazolin-3(4H)-yl)acetamide], the IC50 is reported as greater than 100 µM. Molecule O=C(Cn1cnc2ccccc2c1=O)Nc1cc(Cl)ccc1O [4b, N-(5-Chloro-2-hydroxyphenyl)-2-(4-oxoquinazolin-3(4H)-yl)acetamide] has an IC50 greater than 100 µM. Molecule COc1ccc(NC(=O)Cn2cnc3ccccc3c2=O)c([N+](=O)[O-])c1 [4c, N-(4-methoxy-2-nitrophenyl)-2-(4-oxoquinazolin-3(4H)-yl)acetamide] has an IC50 greater than 100 µM. Cc1ccc(NC(=O)Cn2cnc3ccccc3c2=O)c(O)c1 [4d, N-(2-Hydroxy-4-methylphenyl)-2-(4-oxoquinazolin-3(4H)-yl)acetamide] gave an IC50 greater than 100 µM. Molecule O=C(Cn1cnc2ccccc2c1=O)Nc1ccccc1O [4e, N-(2-Hydroxyphenyl)-2-(4-oxoquinazolin-3(4H)-yl)acetamide] has an IC50 greater than 100 µM. Work on O=C(Cn1cnc2ccccc2c1=O)Nc1ncccc1O [4f, N-(3-Hydroxypyridin-2-yl)-2-(4-oxoquinazolin-3(4H)-yl)acetamide] yielded an IC50 greater than 100 µM. With COc1ccc(NC(=O)Cn2cnc3ccccc3c2=O)c(N)c1 [4g, N-(2-Amino-4-methoxyphenyl)-2-(4-oxoquinazolin-3(4H)-yl)acetamide] the IC50 was greater than 100 µM. In the case of O=C(Cn1cnc2ccccc2c1=O)NCc1cccnc1 [4h, 2-(4-Oxoquinazolin-3(4H)-yl)-N-(pyridin-3-ylmethyl)acetamide], the IC50 is reported as 58.2 ± 8.04 µM. O=C(Cn1cnc2ccccc2c1=O)Nc1nccs1 [4i, 2-(4-Oxoquinazolin-3(4H)-yl)-N-(thiazol-2-yl)acetamide] was tested, and the IC50 was greater than 100 µM. For O=c1c2ccccc2nc(S)n1Cc1cccnc1 [compound 5, 2-Mercapto-3-(pyridin-3-ylmethyl)quinazolin-4(3H)-one], the IC50 was greater than 100 µM.

Same assay, conditions: read-out: IC50 (50% inhibitory concentration), MCF-7; human breast cancer, 48 hours, 1% FBS, mean ± SD
“3-(((1-(2-Hydroxyethyl)-5-nitro-1H-benzo[d]imidazole-2-yl)methyl)thio)-2-(pyridin-3-ylmethyl)isoquinolin-1(2H)-one [9c]” showed an IC50 greater than 100 µM. Work on “3-(((1H-Benzo[d]imidazole-2-yl)methyl)thio)-2-(pyridin-3-ylmethyl)isoquinolin-1(2H)-one [9a]” yielded an IC50 greater than 100 µM.

Each molecule was assayed on HEPG2.2.15 (assay: Cytotoxicity assay). Details: read-out: IC50 (50% inhibitory concentration), HEPG2.2.15; human hepatocellular carcinoma, HBV transformed, 48 hours, 1% FBS, mean ± SD.
Assay type: cell-based
How it was run: (§2)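 Cells grown at 37 °C, 5% CO2 with 10% FBS (HepG2.2.15 in DMEM; MDA-MB-231 in DMEM/F12 1:1) and trypsinised and trypan blue-counted 24 h before. Seeded at 2.5 × 10^3 per well overnight, then exposed in quadruplicate to 100–6.25 μM plus 0 μM in 1% FBS medium for 48 h. Crystal violet stain, water wash, SDS solubilisation, A595. IC50 from linear regression of concentration against inhibition rate.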
Molecule “3-(((1-(2-Hydroxyethyl)-5-nitro-1H-benzo[d]imidazole-2-yl)methyl)thio)-2-(pyridin-3-ylmethyl)isoquinolin-1(2H)-one [9c]” has an IC50 greater than 100 µM. Work on “3-(((1H-Benzo[d]imidazole-2-yl)methyl)thio)-2-(pyridin-3-ylmethyl)isoquinolin-1(2H)-one [9a]” yielded an IC50 greater than 100 µM.

What follows are molecules tested on MDA-MB-231 (assay: Cytotoxicity assay). Details: read-out: IC50 (50% inhibitory concentration), MDA-MB-231; human breast cancer, 48 hours, 1% FBS, mean ± SD.
Assay type: cell-based
How it was run: as §2
With “3-(((1-(2-Hydroxyethyl)-5-nitro-1H-benzo[d]imidazole-2-yl)methyl)thio)-2-(pyridin-3-ylmethyl)isoquinolin-1(2H)-one [9c]” the IC50 was greater than 100 µM. With “3-(((1H-Benzo[d]imidazole-2-yl)methyl)thio)-2-(pyridin-3-ylmethyl)isoquinolin-1(2H)-one [9a]” the IC50 was greater than 100 µM.

These molecules were tested against SARS-CoV-2 3CL protease (Severe acute respiratory syndrome coronavirus 2, UniProt P0DTD1) (assay: In vitro inhibitory activity assay of 3CL protease). Details: read-out: inhibitory activity against 3CL protease.
Assay type: biochemical
O=C(Cn1cnc2ccccc2c1=O)Nc1ccc(O)cc1[N+](=O)[O-] [4a, N-(4-Hydroxy-2-nitrophenyl)-2-(4-oxoquinazolin-3(4H)-yl)acetamide] was tested, and the inhibition at 50 µM was greater than 50%. COc1ccc(NC(=O)Cn2cnc3ccccc3c2=O)c([N+](=O)[O-])c1 [4c, N-(4-methoxy-2-nitrophenyl)-2-(4-oxoquinazolin-3(4H)-yl)acetamide] gave an inhibition at 50 µM greater than 50%.

Source: paper PMC11500731 (RSC Advances, 2024)
